This is an account of results in the EternaBench riboswitch data.

The test system of this series is MS2 coat protein. Nature of the series: apparent Kd, MS2 coat protein; higher = weaker binding; RNA-MaP array; FMN 200 µM where present. In outline:
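Green signal from SNAP-549-labelled MS2 coat protein was normalised to red-channel RNA signal and to the median Fmax of control clusters. The protein was titrated from 0.7 or 1.5 nM, doubling to 3 µM, without and then with constant ligand, over designs transcribed by stalled E. coli RNA polymerase on Illumina sequencing-chip clusters, in 100 mM Tris-HCl pH 7.5, 80 mM KCl, 4 mM MgCl2, BSA, DTT, yeast tRNA and Tween-20. The apparent Kd is the median of filtered per-cluster binding-curve fits.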

The mark [1] stands for this setting: designed as: OFF switch for flavin mononucleotide, no ligand.
Setting [2] is: ligand present: flavin mononucleotide, designed as: OFF switch for flavin mononucleotide.
Setting [3] is: designed as: ON switch for flavin mononucleotide, no ligand.
The mark [4] stands for this setting: ligand present: flavin mononucleotide, designed as: ON switch for flavin mononucleotide.

With “UCGGCGCGAGGAUAUGCGGUUUGUGCUUUGGGCCCUGGCGUACAUGAGGAUCACCCAUGUAGAAGGCGCGCCGC”, the “apparent Kd” value was 19.5 nM under setting [1] and 19.6 nM under setting [2].

Consider “UUUUAACAUGAGGAUCACCCAUGUGAGGAUAUCGAAAUUUAUAUUAAUAUUAAUAUUACGAGAAGGCACAUUUU”, for which the “apparent Kd” value under setting [1] turned out to be 77.8 nM and the “apparent Kd” value under setting [2] worked out at 101 nM.

For “AACGUGUAAGGAUAUGCUGCUCGUCACGAAAGUGAUGAGUAGCAGAAGGUACAUGAGGAUCACCCAUGUAAAGA”, the “apparent Kd” value reads like this: under setting [1], 31.8 nM; under setting [2], 67 nM.

In the case of “CGUUUAUUUAUGGGUUUAUAUUAUGAGGAUAUCAAUAUUUUAUACAUGAGGAUCACCCAUGUUACUGAGAAGGCAUAAUUAACG”, the “apparent Kd” value reads like this: under setting [3], 10.9 nM; under setting [4], 6.44 nM.

As to “AGCUGGUAGAGAGGAUAUCAUGUGCUGACAUGAGGAUCACCCAUGUAGGGACGUCGGUCCAAUUAUGAGAAGGCUCUACCAGCA”, the “apparent Kd” value under setting [3] turned out to be 80.5 nM and the “apparent Kd” value under setting [4] is 48.2 nM.

Turning to “AUAUUUGUUUAGAAGGACAUGAGGAUCACCCAUGUCGCUGGGCGCGGGAAACCGUGGGCGGCCAUGUAGGAUAUAGGGAGAUAU”, the “apparent Kd” value turned out to be 36.6 nM under setting [1] and 24 nM under setting [2].

In the case of “UUAUUAAACAUUAACAUGAGGAUCACCCAUGUCAAAAGACAUGAGGAUAUGGAUCCUAAUUGGAUCCAGAAGGCAUGUAUUAAU”, the “apparent Kd” value under setting [3] amounted to 156 nM and the “apparent Kd” value under setting [4] was determined as 15.6 nM.

On to “CGGCCGCUACGCCGGCUCGACGCACAGGAUAUGCAGUUACAUGAGGAUCACCCAUGUGGCCAUGUGCAGAAGGGUGAUUCGCGA”, for which the “apparent Kd” value under setting [3] was found to be 135 nM and the “apparent Kd” value under setting [4] is 43.6 nM.

As for “UGUCGGAGCAGAGGAUAUUACAUGAGGAUCACCCAUGUAUGACCCAAUAGCUGGAAACAGCAAUGUAAGAAGGCUGCUCCGACA”, the “apparent Kd” value is, setting by setting: under setting [1], 14.6 nM; under setting [2], 295 nM.

Consider “UUGGACGUCGUAGGAUAUGUAGGAUAUUCCUACAUGAGGAUCACCCAUGUUGACAUGGAAGAAGCACAGAAGGACGAUGUCCAU”, for which the “apparent Kd” value came out at 150 nM under setting [3] and 6.6 nM under setting [4].

In the case of “CCCUCAACAUGAGGAUCACCCAUGUAGGAUAUCGCUAUUGUAAUCAUGAAACAUGAUUACAAUAGCGAGAAGGACAUAUGUUUU”, the “apparent Kd” value is 25.9 nM under setting [1] and 127 nM under setting [2].

As to “GUCAGCUCGUGAGGAUAUACAACACUGCUUCGGCAGUGAAUUAAGAUCACAUGAGGAUCACCCAUGUAGAAGGCACGAGCUGAU”, the “apparent Kd” value reads like this: under setting [1], 17 nM; under setting [2], 325 nM.

With “GCGAAGGGAGGAUAUCCGCGCGCGCACAUGAGGAUCACCCAUGUGCGCGCGCGCGCGCGCGGAGAAGGCCCGGUGC”, the “apparent Kd” value runs as follows: under setting [1], 16.4 nM; under setting [2], 13.4 nM.

With “ACAUGGUAUGUCAGGAUAUCUAACCGCAACGUUCUAGAGAAGGGACAUGAGGAUCACCCAUGUACGUUGUAAGA”, the “apparent Kd” value by setting is: under setting [1], 54.3 nM; under setting [2], 117 nM.

With “AUUUUGUCAGGAUAUGAUUAGUAGGAUGAGAGUGCUACUACUUAGAAGGGACAUGAGGAUCACCCAUGUAUUCC”, the “apparent Kd” value reads like this: under setting [1], 16.8 nM; under setting [2], 20 nM.

With “UCAUUUCAGUAAGGAUAUUAAAACAUGACGAUACAUGAGGAUCACCCAUGUUAAGAAGGUACUAAUACAAAUAAUGCAUUGUUC”, the “apparent Kd” value runs as follows: under setting [1], 14.7 nM; under setting [2], 15.5 nM.

Turning to “UGUGCGUAUGUGAGGAUAUGCUGGUCCUUGGAUCGGCAGAAGGCACAUGAGGAUCACCCAUGUGGUGUCGUACA”, the “apparent Kd” value runs as follows: under setting [1], 493 nM; under setting [2], 19.2 nM.

On to “ACUCAGUCAGGAUAUCGUUAAUUUAAUUGUUUGUAUUAGUUCGAGAAGGGACAUGAGGAUCACCCAUGUACUCA”, for which the “apparent Kd” value is, setting by setting: under setting [1], 31.7 nM; under setting [2], 87.4 nM.

Regarding “AACCUGAGGCUUUGCUUUAGGUGAACAUGAGGAUCACCCAUGUAGGAUAUGGUAGGCUUUGCUUACCAGAAGGACAUAUUAAUU”, the “apparent Kd” value was 39.3 nM under setting [1] and 86.1 nM under setting [2].

Turning to “UGUCGGAGCAGAGGAUAUUACAUGAGGAUCACCCAUGUAUGAACCAAUAGCUGGAAACAGCAAAGUAAGAAGGCUGCUCCGACA”, the “apparent Kd” value runs as follows: under setting [1], 6.28 nM; under setting [2], 79.4 nM.

Take “AGAAACUACGAGAAGGACAUGUGGUCCAAAAUAAACAUGAGGAUCACCCAUGUAGGAUAUCGUAGUUUCAGGAUCGUGAGAUCA”: the “apparent Kd” value under setting [1] turned out to be 260 nM and the “apparent Kd” value under setting [2] is 12.3 nM.

For the sequence “AACGUGUGAGGAUAUGCACGAGUGACAGGGAGGCUGUCACAGCAGAAGGUACAUGAGGAUCACCCAUGUGAAAU”, the “apparent Kd” value turned out to be 24.9 nM under setting [1] and 20.6 nM under setting [2].

Consider “CAGAUCGAUGUGAGGAUAUCUGUGUUACCCUGUAAGGAGAAGGCACAUGAGGAUCACCCAUGUGAUUCGGUCCU”, for which the “apparent Kd” value worked out at 40.4 nM under setting [1] and 36.3 nM under setting [2].

On to “GAGAAGUCAGGAUAUGCUGCUCGUCACUUGCGUGAUGAGUAGCAGAAGGGACAUGAGGAUCACCCAUGUAAAGC”, for which the “apparent Kd” value was found to be 47.3 nM under setting [1] and 53.6 nM under setting [2].

“GUAGGCGACCAGAAGGGUGACAUGAGGAUCACCCAUGUAGGUGUGUUCCCGCUUAGGAGCCACCCACAGGAUAUGGUUGGUUAG”: the “apparent Kd” value under setting [3] turned out to be 27.6 nM and the “apparent Kd” value under setting [4] was 23.9 nM.

Take “CUUAGGUGUACAUGAGGAUCACCCAUGUCCCUGGUCAUUAGACAGGAUAUAUGGGCGGUCGCUGCAUAGAAGGGUUAAAUGGGA”: the “apparent Kd” value was 764 nM under setting [3] and 591 nM under setting [4].

As for “CGGGUCAACAUGAGGAUCACCCAUGUACUGCUAAUGCAGUCACAGGAUAUCUUCGGUAGAUUAGAAGAGAAGGGUGAUGCCCAG”, the “apparent Kd” value reads like this: under setting [3], 136 nM; under setting [4], 117 nM.

Regarding “GCGUAGUUCUAGAAGGUGCUAGCGAUAAGCUAGCAAGGAUAUAGACAUGAGGAUCACCCAUGUCUUUGUGACAUCGACAUACGC”, the “apparent Kd” value under setting [1] amounted to 5.62 nM and the “apparent Kd” value under setting [2] amounted to 7.03 nM.

In the case of “AUAUGAUAGAUAGGAUAUACAGAUGAAUAAUAAGUAGAAGGAUCAAAUGGGAAUUAUACAUGAGGAUCACCCAUGUUUUUGGAU”, the “apparent Kd” value was found to be 50.1 nM under setting [3] and 32.1 nM under setting [4].

Take “UCAGGCUUCGAGAAGGACAUGAAUCGUAGCAUUGCUACGAUGAAACAUACAUGAGGAUCACCCAUGUAGGAUAUCGGAGUCUGC”: the “apparent Kd” value was 5.14 nM under setting [1] and 5.55 nM under setting [2].

For the sequence “GUAUUUUGAGGAUAUACUAUUAACCACAUGAGGAUCACCCAUGUUCUAUCAUGAAUUUAUGUAGAAGGCAGAAUGC”, the “apparent Kd” value is 71.8 nM under setting [1] and 128 nM under setting [2].

In the case of “GGACGUCACAUUAACAUGAGGAUCACCCAUGUCAAAGGACAUGAGGAUAUGGAUCCUAAUUGGAUCCAGAAGGCAUGGACGUCC”, the “apparent Kd” value under setting [3] came to 398 nM and the “apparent Kd” value under setting [4] was 34.3 nM.

As for “GCUGCAUGCAGAGGAUAUAUAACAUGAGGAUCACCCAUGUAAAAUAUAUGGAUAAACCAGAUAGUAUAGAAGGCUGCAUGCAGC”, the “apparent Kd” value stood at 22.9 nM under setting [1] and 19.1 nM under setting [2].

As for “CGUUGUUCCGCAGGAUAUGCAUUGGAUUACAAUGCAGAAGGGCGAUAACAUGAGGAUCACCCAUGUGUGGACAAUGAGGAAGAG”, the “apparent Kd” value under setting [3] turned out to be 792 nM and the “apparent Kd” value under setting [4] came to 55.2 nM.

On to “CCGAGAAGGAGAGGAUAUGGACAUGAGGAUCACCCAUGUACAUGGGAAUAUAUACUGAAUUUUUACUAGAAGGCUUACAUAAAU”, for which the “apparent Kd” value is 17.8 nM under setting [1] and 14 nM under setting [2].

“UGAGCAUGAGGAUAUACAUGACGUGCCGUAGCACGAGGUCUACAUGAGGAUCACCCAUGUAGAAGGCAUGUUCU”: the “apparent Kd” value under setting [1] stood at 23 nM and the “apparent Kd” value under setting [2] came out at 87.4 nM.

Consider “UUCGUGCAGCUUAGCUGUACGCGUACAUGAGGAUCACCCAUGUAGGAUAUGGUAGGCUUUGCUUACUAGAAGGAUAGUGUGAUC”, for which the “apparent Kd” value was found to be 215 nM under setting [1] and 70.5 nM under setting [2].

Turning to “GGAUAGGACAGAGGAUAUACGUGCUAGAGAUACUAUCAAAAUUUCCUCACAUGAGGAUCACCCAUGUAGAAGGCUGUCCUAUCG”, the “apparent Kd” value is, setting by setting: under setting [1], 270 nM; under setting [2], 52.1 nM.

Turning to “AUGCUAGUGUGAGGAUAUACAUGAGGAUCACCCAUGUGUCCGAAGUACCGGACAUGAGGUACGUCGUAGAAGGUACAUUAGCAU”, the “apparent Kd” value reads like this: under setting [1], 21 nM; under setting [2], 102 nM.

In the case of “UAAAAGUUAGGAUAUACAUGAGGAUCACCCAUGUCGCGGAACCGCGGCGAUUACUCCUGUAGAAGGAACAUCGU”, the “apparent Kd” value under setting [1] came out at 165 nM and the “apparent Kd” value under setting [2] was found to be 291 nM.

Take “ACCCAGUUUUGCACUACAUGAGGAUCACCCAUGUGAGCGAGCAGAAGGACGAUGGGUGGAAAAUCGUAGGAUAUGCACUGGGCU”: the “apparent Kd” value by setting is: under setting [3], 44.8 nM; under setting [4], 12.3 nM.

With “UCAAGUAUGUAGGAUAUCGAUGUCUGCGGACAUCGAGAAGGACGUACAUGAGGAUCACCCAUGUAACUUGCAUG”, the “apparent Kd” value was found to be 107 nM under setting [1] and 79.4 nM under setting [2].

Regarding “AGCUGGUGACAGCAUCCAUCAAAACAUGAGGAUCACCCAUGUAGAAGGCUGUACGGUUACCGUACAGAGGAUAUACAUAGAUGG”, the “apparent Kd” value reads like this: under setting [1], 10.4 nM; under setting [2], 14.9 nM.

As for “UAGAUGGGAGGAUAUACGUAGAUGCAGGUUCGUGUGGUUCUACAUGAGGAUCACCCAUGUAGAAGGCCCGUCUU”, the “apparent Kd” value by setting is: under setting [1], 16.6 nM; under setting [2], 27.5 nM.

For “UGGUACUAGGGAGGAUAUGGGAAGAUACAUGAGGAUCACCCAUGUUUAAGUAUGCCGAGAGGCAACUAGAAGGCCCUAGUACCU”, the “apparent Kd” value under setting [3] is 1440 nM and the “apparent Kd” value under setting [4] was determined as 116 nM.

With “CAGAGACAAGCAGGAUAUCGACACAUGAGGAUCACCCAUGUUCGUAGGAACCUGGGUCAAGUCUGCGAGAAGGGCUCGUCAGUA”, the “apparent Kd” value under setting [1] was 151 nM and the “apparent Kd” value under setting [2] stood at 159 nM.

Consider “GCCAGUUAUGUAGGAUAUGCGAAGCGAGCCUGAGCAGAAGGACAUGAGGAUCACCCAUGUGUUGCGGUUUGAGUACUGAUCGCU”, for which the “apparent Kd” value under setting [1] is 24.4 nM and the “apparent Kd” value under setting [2] worked out at 89.4 nM.

Regarding “GUAGAGGAUUGAGGAUAUGCAGAGAGAUCAUGCGCGUCGCGCACAUGAGGAUCACCCAUGUAAGAGCAGAAGGUAACUAUGGAC”, the “apparent Kd” value by setting is: under setting [1], 79.9 nM; under setting [2], 49.3 nM.

By apparent Kd is commonly meant a dissociation constant that holds for the conditions of the assay.
